ChEMBL document CHEMBL1140708, “Synthesis and in vivo evaluation of halogenated N,N-dimethyl-2-(2'-amino-4'-hydroxymethylphenylthio)benzylamine derivatives as PET serotonin transporter ligands” (J Med Chem, 2008)
Blank lines part the entries; values can stand above or below the compound they belong to.

Experiments:
[1] = target: Sodium-dependent dopamine transporter (Homo sapiens, UniProt Q01959); assay: Displacement of [125I]RTI-55 from human DAT expressed in MDCK cells; assay type: cell-based
How it was run: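 MDCK cells stably expressing hDAT, grown to confluency in DMEM with 10% FBS and Geneticin, harvested in PBS/0.53 mM EDTA. Membranes (30–70 µg protein) were incubated 1 h at room temperature with 2.0 nM [125I]RTI-55 in 42 mM sodium phosphate/320 mM sucrose, pH 7.4. Competitor: 12 concentrations, 10^-13 to 10^-5 M, in triplicate. Filtered through PEI-soaked GF/B filters; Ki averaged over ≥2 assays.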

[2] = Partition coefficient, log P at pH 7.4; assay type: physicochemical; details: octanol/water
How it was run: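 Each 11C-labelled radiotracer was partitioned between 1-octanol and 0.02 M phosphate buffer at pH 7.4.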

[3] = organism: Homo sapiens; assay: Selectivity for human NET to human SERT
How it was run: (§1)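 Ratio of Ki at hDAT or hNET to Ki at hSERT. Ki values come from competition binding on transfected cell membranes: [125I]RTI-55 (MDCK-hDAT), [3H]nisoxetine (HEK-hNET) or [3H]citalopram (HEK-hSERT); 12 competitor concentrations from 10^-13 to 10^-5 M.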

[4] = organism: Homo sapiens; assay: Selectivity for human DAT to human SERT; how it was run: as §1
[5] = target: Sodium-dependent serotonin transporter (Homo sapiens, UniProt P31645); assay: Displacement of [3H]citalopram from human SERT expressed in HEK293 cells; assay type: cell-based
How it was run: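 Membranes (30–70 µg protein) from HEK-293 cells stably expressing hSERT, grown in DMEM/10% FBS/Geneticin. Incubated 2 h at room temperature with [3H]citalopram in 53 mM Tris, 126 mM NaCl, 5.3 mM KCl, pH 7.9. Competitor: 12 concentrations, 10^-13 to 10^-5 M, in triplicate. Rapid filtration on GF/B with cold buffer washes; Ki averaged from ≥2 separate assays.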

[6] = target: Sodium-dependent noradrenaline transporter (Homo sapiens, UniProt P23975); assay: Displacement of [3H]nisoxetine from human NET t expressed in HEK293 cells; assay type: cell-based
How it was run: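 Membranes (30–70 µg protein) from HEK-293 cells stably expressing hNET. Equilibrium with [3H]nisoxetine for 4 h at 4 °C in 53 mM Tris, 320 mM NaCl, 5.3 mM KCl, pH 7.4 at 4 °C. Competitor: 12 concentrations, 10^-13 to 10^-5 M, in triplicate. Ended by vacuum filtration through PEI-presoaked GF/B filters; Ki averaged from at least two assays, each in duplicate.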

[7] = tested on: Pons; assay: Drug uptake in cynomolgus monkey pons after 55 mins; assay type: ADME, tissue-based, Macaca fascicularis; details: in vivo
How it was run: (§2)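 Chase microPET scans in the same male cynomolgus monkey after i.v. 11C radiotracer (6.90–18.10 mCi). R,S-citalopram·HBr, 1.5 mg/kg, was given i.v. as a 30 s bolus at 45 min (ratios at 45 and 85 min) or 60 min (ratios at 55 and 115 min) post-tracer. Value is the region-to-cerebellum activity ratio before and after citalopram.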

[8] = tested on: Occipital cortex; assay: Drug uptake in cynomolgus monkey occipital cortex in presence of citalopram after 115 mins; assay type: ADME, tissue-based, Macaca fascicularis; details: in vivo; how it was run: as §2
[9] = tested on: Medulla; assay: Drug uptake in cynomolgus monkey medulla after 55 mins; assay type: ADME, tissue-based, Macaca fascicularis, Medulla of organ; details: in vivo; how it was run: as §2
[10] = tested on: Thalamus; assay: Drug uptake in cynomolgus monkey thalamus after 85 mins; assay type: ADME, tissue-based, Macaca fascicularis; details: in vivo
How it was run: (§3)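 Baseline microPET (Concorde P4) scans in one anesthetized adult male cynomolgus monkey (7.50–8.35 kg) after i.v. radiotracer. Attenuation correction used a 68Ge transmission scan; OSEM reconstruction, 3 mm resolution. Value is the region-of-interest to cerebellum activity ratio at 85 min post-injection.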

[11] = tested on: Putamen; assay: Drug uptake in cynomolgus monkey putamen after 55 mins; assay type: ADME, tissue-based, Macaca fascicularis; details: in vivo; how it was run: as §2
[12] = tested on: Caudate; assay: Drug uptake in cynomolgus monkey caudate in presence of citalopram after 115 mins; assay type: ADME, tissue-based, Macaca fascicularis, Caudate nucleus; details: in vivo; how it was run: as §2
[13] = tested on: Putamen; assay: Drug uptake in cynomolgus monkey putamen in presence of citalopram after 115 mins; assay type: ADME, tissue-based, Macaca fascicularis; details: in vivo; how it was run: as §2
[14] = tested on: Caudate; assay: Drug uptake in cynomolgus monkey caudate after 55 mins; assay type: ADME, tissue-based, Macaca fascicularis, Caudate nucleus; details: in vivo; how it was run: as §2
[15] = tested on: Midbrain; assay: Drug uptake in cynomolgus monkey midbrain after 55 mins; assay type: ADME, tissue-based, Macaca fascicularis; details: in vivo; how it was run: as §2
[16] = tested on: Pons; assay: Drug uptake in cynomolgus monkey pons after 85 mins; assay type: ADME, tissue-based, Macaca fascicularis; details: in vivo; how it was run: as §3
[17] = tested on: Occipital cortex; assay: Drug uptake in cynomolgus monkey occipital cortex after 55 mins; assay type: ADME, tissue-based, Macaca fascicularis; details: in vivo; how it was run: as §2
[18] = tested on: Midbrain; assay: Drug uptake in cynomolgus monkey midbrain in presence of citalopram after 115 mins; assay type: ADME, tissue-based, Macaca fascicularis; details: in vivo; how it was run: as §2
[19] = tested on: Pons; assay: Drug uptake in cynomolgus monkey pons in presence of citalopram after 115 mins; assay type: ADME, tissue-based, Macaca fascicularis; details: in vivo; how it was run: as §2
[20] = tested on: Caudate; assay: Drug uptake in cynomolgus monkey caudate after 85 mins; assay type: ADME, tissue-based, Macaca fascicularis, Caudate nucleus; details: in vivo; how it was run: as §3
[21] = tested on: Occipital cortex; assay: Drug uptake in cynomolgus monkey occipital cortex after 85 mins; assay type: ADME, tissue-based, Macaca fascicularis; details: in vivo; how it was run: as §3
[22] = tested on: Thalamus; assay: Drug uptake in cynomolgus monkey thalamus after 55 mins; assay type: ADME, tissue-based, Macaca fascicularis; details: in vivo; how it was run: as §2
[23] = tested on: Medulla; assay: Drug uptake in cynomolgus monkey medulla after 85 mins; assay type: ADME, tissue-based, Macaca fascicularis, Medulla of organ; details: in vivo; how it was run: as §3
[24] = tested on: Frontal cortex; assay: Drug uptake in cynomolgus monkey frontal cortex in presence of citalopram after 115 mins; assay type: ADME, tissue-based, Macaca fascicularis; details: in vivo; how it was run: as §2
[25] = tested on: Midbrain; assay: Drug uptake in cynomolgus monkey midbrain after 85 mins; assay type: ADME, tissue-based, Macaca fascicularis; details: in vivo; how it was run: as §3
[26] = tested on: Medulla; assay: Drug uptake in cynomolgus monkey medulla in presence of citalopram after 115 mins; assay type: ADME, tissue-based, Macaca fascicularis, Medulla of organ; details: in vivo; how it was run: as §2
[27] = tested on: Putamen; assay: Drug uptake in cynomolgus monkey putamen after 85 mins; assay type: ADME, tissue-based, Macaca fascicularis; details: in vivo; how it was run: as §3
[28] = tested on: Frontal cortex; assay: Drug uptake in cynomolgus monkey frontal cortex after 55 mins; assay type: ADME, tissue-based, Macaca fascicularis; details: in vivo; how it was run: as §2
[29] = tested on: Frontal cortex; assay: Drug uptake in cynomolgus monkey frontal cortex after 85 mins; assay type: ADME, tissue-based, Macaca fascicularis; details: in vivo; how it was run: as §3
[30] = tested on: Thalamus; assay: Drug uptake in cynomolgus monkey thalamus in presence of citalopram after 115 mins; assay type: ADME, tissue-based, Macaca fascicularis; details: in vivo; how it was run: as §2

Sequence of Sodium-dependent dopamine transporter (Q01959 whole entry): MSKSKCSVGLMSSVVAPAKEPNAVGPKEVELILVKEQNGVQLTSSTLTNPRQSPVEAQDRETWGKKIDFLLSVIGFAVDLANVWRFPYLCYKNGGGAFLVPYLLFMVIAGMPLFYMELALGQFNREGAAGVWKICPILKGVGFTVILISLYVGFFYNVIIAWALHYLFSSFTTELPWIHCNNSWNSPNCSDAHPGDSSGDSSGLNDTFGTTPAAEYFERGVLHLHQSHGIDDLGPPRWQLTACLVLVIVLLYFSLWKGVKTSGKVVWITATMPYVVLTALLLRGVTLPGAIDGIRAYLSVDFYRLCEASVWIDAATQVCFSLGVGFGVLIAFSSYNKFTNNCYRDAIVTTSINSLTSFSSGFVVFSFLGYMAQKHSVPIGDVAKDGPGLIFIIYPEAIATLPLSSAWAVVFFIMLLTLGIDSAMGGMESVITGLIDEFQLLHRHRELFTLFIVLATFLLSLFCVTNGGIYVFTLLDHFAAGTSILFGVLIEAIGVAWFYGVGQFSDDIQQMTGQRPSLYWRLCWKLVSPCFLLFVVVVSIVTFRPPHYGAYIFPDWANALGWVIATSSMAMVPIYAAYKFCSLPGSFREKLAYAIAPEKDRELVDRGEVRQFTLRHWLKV
Sequence of Sodium-dependent serotonin transporter (P31645 whole entry): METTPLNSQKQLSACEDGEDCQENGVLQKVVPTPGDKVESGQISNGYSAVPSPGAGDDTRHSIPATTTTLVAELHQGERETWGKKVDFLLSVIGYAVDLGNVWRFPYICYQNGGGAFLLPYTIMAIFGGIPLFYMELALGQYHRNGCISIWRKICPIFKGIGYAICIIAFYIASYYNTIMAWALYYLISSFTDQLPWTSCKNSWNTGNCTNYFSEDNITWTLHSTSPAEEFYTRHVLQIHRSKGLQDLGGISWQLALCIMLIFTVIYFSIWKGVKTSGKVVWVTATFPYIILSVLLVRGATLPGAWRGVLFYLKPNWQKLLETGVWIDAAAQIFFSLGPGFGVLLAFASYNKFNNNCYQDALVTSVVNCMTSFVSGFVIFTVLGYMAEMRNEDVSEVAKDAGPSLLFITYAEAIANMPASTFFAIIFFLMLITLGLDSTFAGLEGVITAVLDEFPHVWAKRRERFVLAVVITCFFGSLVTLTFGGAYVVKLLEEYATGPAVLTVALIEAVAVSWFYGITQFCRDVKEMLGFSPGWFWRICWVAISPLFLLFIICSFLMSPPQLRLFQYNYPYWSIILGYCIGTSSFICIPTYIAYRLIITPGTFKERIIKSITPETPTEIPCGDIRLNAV
Sequence of Sodium-dependent noradrenaline transporter (P23975 whole entry): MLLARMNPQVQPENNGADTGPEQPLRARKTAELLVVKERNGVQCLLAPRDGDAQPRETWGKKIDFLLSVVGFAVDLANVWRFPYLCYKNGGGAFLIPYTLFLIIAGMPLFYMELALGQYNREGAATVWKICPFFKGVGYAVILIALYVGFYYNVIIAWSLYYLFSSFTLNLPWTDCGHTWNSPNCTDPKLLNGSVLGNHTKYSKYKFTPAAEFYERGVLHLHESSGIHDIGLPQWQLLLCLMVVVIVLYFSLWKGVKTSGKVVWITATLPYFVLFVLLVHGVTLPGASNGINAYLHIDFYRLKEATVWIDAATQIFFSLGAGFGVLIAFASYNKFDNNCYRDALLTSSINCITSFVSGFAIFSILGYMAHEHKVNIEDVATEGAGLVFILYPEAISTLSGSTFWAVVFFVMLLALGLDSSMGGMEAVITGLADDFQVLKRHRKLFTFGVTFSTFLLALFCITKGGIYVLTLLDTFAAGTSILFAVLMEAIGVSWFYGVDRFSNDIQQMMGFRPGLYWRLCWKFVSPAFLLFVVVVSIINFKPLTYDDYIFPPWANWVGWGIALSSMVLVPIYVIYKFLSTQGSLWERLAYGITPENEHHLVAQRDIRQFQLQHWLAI

Ki [1]: > 1000 nM
logD [2]: 1.6
Ratio Ki [3]: 532
Ratio Ki [4]: > 1000
Structure (SMILES): CN(C)Cc1ccccc1Sc1ccc(CO)cc1N

Ki [1]: > 2000 nM
Ki [5]: 1.26 nM
Ki [6]: 618 nM
Ratio Ki [3]: 490
Ratio Ki [4]: > 1000
Structure (SMILES): CN(C)Cc1cc(F)ccc1Sc1ccc(CO)cc1N

Ki [1]: > 2000 nM
Ki [5]: 0.31 nM
Ki [6]: 467 nM
Ratio Ki [3]: > 1000
Ratio Ki [4]: > 1000
Structure (SMILES): CN(C)Cc1cc(I)ccc1Sc1ccc(CO)cc1N

Ratio [7]: 1.9
Ratio [8]: 1.1
Ratio [9]: 2.5
Ratio [10]: 2.06
Ratio [11]: 1.9
Ratio [12]: 1.3
Ratio [13]: 1.4
Ratio [14]: 1.8
Ratio [15]: 2.4
Ratio [16]: 1.65
Ratio [17]: 1.2
Ratio [18]: 1.7
Ratio [19]: 1.5
logD [2]: 1.82
Ratio [20]: 1.8
Ratio [21]: 1.2
Ratio [22]: 2
Ratio [23]: 2.4
Ratio [24]: 1
Ratio [25]: 3
Ratio [26]: 1.6
Ratio [27]: 2.3
Ratio [28]: 1
Ratio [29]: 1.09
Ratio [30]: 1.63
Structure (SMILES): CN([11CH3])Cc1cc(I)ccc1Sc1ccc(CO)cc1N
